GSTO1 inh – counter-screen for RBBP9 inhibitors: inhibitors of human GSTO1. recombinant GSTO1, activity-based probe fluorescence polarization. P78417. 300,000 compounds, 1.1% hits. inhibition, % at 5.96 µM. AID 1974;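 active = inhibition above the campaign mean inhibition plus 3 SD, cut at about 35% in these data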;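 also: 0% = GSTO1-1 with DMSO and 100% = wells lacking GSTO1-1 enzyme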
Apaf1 inhib – inhibitors of human Apaf-1 apoptosome. O14727. reconstituted apoptosome caspase-3 activity, DEVD-Rh110 fluorescence. inhibition, % at 20 µM. 330,000 compounds, 0.71% hits. AID 489030; active = inhibition of at least 40% at 20 µM;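 also: plate controls were DMSO wells for no effect and DEVD-CHO caspase inhibitor wells for full effect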
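Material: biochemical Apaf-1 apoptosome reconstitution. Medium: Hepes buffer, pH 7.5. Also added: cytochrome c activation, bis-DEVD rhodamine 110 substrate. Timing: 30 min compound preincubation, 50 min activation, room temperature. Measured by: rhodamine 110 fluorescence at Ex 480/Em 540 nm.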
EBNA-1 inhibitor – blocks EBNA-1 binding to DNA; 300,000 compounds, 0.34% hits; EBNA-1 DNA binding, fluorescence polarization; inhibition, % at 14.8 µM; in the data active = inhibition above about 28%
procasp3 activ – procaspase-3 (human) activation; 330,000 compounds, 0.11% hits; activation, % at 8.5 µM; recombinant procaspase-3 D3A, Ac-DEVD-pNA absorbance 405 nm;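 active = activation above the mean of all tested compounds plus 3 SD, cut at about 21% in these data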;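 also: 0% = DMSO alone and 100% = DMSO wells spiked with extra 5 µM PC-3 D3A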
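System: Procaspase-3 D3A mutant. Medium: Zinc-free 300 mM NaCl, 50 mM HEPES, 0.01% Triton X-100. Schedule: 1 h preincubation plus 2 h reaction at 25 °C. Measured by: 405 nm absorbance of p-nitroaniline, reads at 0 and 120 min. Read-out: percent activation relative to control range.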
ZTA DNA inh – counter-screen for EBNA-1 inhibitors: inhibitors of Epstein-Barr virus ZTA; ZTA-DNA binding, fluorescence polarization; inhibition, % at 11 µM; 320,000 compounds, 0.15% hits; AID 2234; in the data active = inhibition above about 33%
proCasp7 act – counter-screen for procaspase-3 activators: activators of human procaspase-7; recombinant procaspase-7, Ac-DEVD-pNA absorbance 405 nm; D23A/D198A/D206A triple mutant, cannot self-cleave; scale: DMSO 0, 5 µM enzyme 100; activation, % at 8.5 µM; 330,000 compounds, 0.093% hits;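 active = percent activation above the screen-wide mean plus 3 SD, cut at about 25% in these data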
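Assay system: Uncleavable procaspase-7 mutant enzyme; Input: 2 µM procaspase-7 mutant as dispensed; Also added: DEVD-pNA substrate; Medium: Zinc-free HEPES pH 7.4 with 300 mM NaCl, 0.01% Triton X-100; Timing: 1 h compound preincubation, 2 h substrate cleavage, 25 °C; Measured by: Epi-absorbance of released pNA at 405 nm, two timepoints.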
Apaf-1 inh conf2 – Apaf-1 inhibition, single-dose confirmed | shares compounds with Apaf1 inhib | reconstituted apoptosome, caspase-3 DEVD-Rh110 fluorescence | inhibition, % at 20 µM | 1,800 compounds, 25% hits;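 active = mean inhibition of at least 40% at 20 µM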;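 also: plate controls were DMSO wells for no effect and DEVD-CHO caspase inhibitor control wells for full effect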
Rh110 interf inh – Rh110 signal interference in Apaf-1 inhibitor counter-screen; Rh110 fluorescence interference, quenched caspase reaction; AID 504615; 1,800 tested, under 10 active; activation (fluorescence interference), % at 20 µM; shares compounds with Apaf1 inhib;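 active = signal rise of 40% or more at 20 µM, treated as a fluorescence artifact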
Fluor interf inh – Apaf-1 inhibitor counter-screen fluorescence artifact; IC50, µM; shares compounds with Apaf1 inhib; AID 588538; 460 tested, under 10 active; fluorescence interference counterscreen, Apaf-1 assay format; call rule not given here
* marks the source's active call; other numbers are inactive results; x = no result shown. This is a sample that favours compounds with a hit; in the whole collection about 1.8% have one here.

SMILES | GSTO1 inh | Apaf1 inhib | EBNA-1 inhibitor | procasp3 activ | ZTA DNA inh | proCasp7 act | Apaf-1 inh conf2 | Rh110 interf inh | others
CCN(C(=O)COC(=O)c1oc2ccc(OC)cc2c1C)C1CCS(=O)(=O)C1 (configuration not stated) | x | 4 | x | x | x | x | x | x
CCOc1ccc(NC(=O)CC2Nc3ccccc3NC2=O)cc1 (configuration not stated) | -5 | -4 | 12 | 5 | -2 | 10 | x | x
Cc1ccc(-c2nnc(CSc3nnc(COc4cccc5ccccc45)n3-c3ccccc3)o2)cc1 | -11 | 44* | -1 | -2 | -7 | -1 | 47* | -3 | Fluor interf inh=>100
CCOC(=O)COc1ccc(/C=C2/C(=O)NN(c3ccc(F)cc3)C2=O)cc1OC | 6 | 9 | -5 | -3 | 10 | -6 | x | x
CCCCCCCCN1[C@@H](CC(=O)O)c2cc(C(F)(F)F)ccc2S1(=O)=O | 2 | 1 | -6 | 6 | 5 | -4 | x | x
COc1ccc(C(=O)Nc2c(O)ccc3ccccc23)cc1 | 29 | 21 | -14 | -4 | -13 | -9 | x | x
CCOC(=O)c1c(NC(=O)c2ccc(C)cc2)sc2c1CC(C)(C)OC2 | 13 | 25 | -9 | -3 | 20 | -11 | x | x
O=C(Nc1ccncc1)c1cc(-c2cccc(Br)c2)nc2ccccc12 | -17 | 47* | 1 | -7 | -8 | 6 | 19 | 8
Nc1ccc2nn(-c3ccccc3)nc2c1 | x | 93* | x | x | x | x | 32 | 14
Nc1c(S(=O)(=O)c2cccs2)c2nc3ccccc3nc2n1CC1CCCO1 (configuration not stated) | 3 | -3 | 6 | 1 | 8 | 7 | x | x
Cc1cc(NC(=O)CCCn2nc([N+](=O)[O-])c(Br)c2C)no1 | 6 | 40* | -3 | -3 | 4 | 4 | 2 | -2
CN(C)c1cc(N/N=C/c2ccccc2C(F)(F)F)nc(N(C)C)n1 | 23 | 56* | 4 | 4 | -12 | -8 | 51* | 0 | Fluor interf inh=>100
COc1ccc(CC(=O)N(C)CC(=O)Nc2ccccc2Cl)cc1S(=O)(=O)N1CCOCC1 | x | 59* | x | 1 | -2 | -3 | 33 | -4
COc1cc(C2C(C#N)=C(C)NC3=C2C(=O)c2ccccc23)cc(OC)c1OC (configuration not stated) | 5 | 54* | 4 | -6 | 4 | 8 | 28 | 11
COC(=O)C1=CN(Cc2ccccc2)C=C(C(=O)OC)C1c1ccc(O)c(OC)c1 | -2 | 10 | -16 | -4 | -12 | -2 | x | x
Nc1c(C(=O)NCc2ccco2)c2nc3ccccc3nc2n1CCc1ccccc1F | 6 | 61* | 16 | -1 | 20 | 6 | 34 | 18
COc1ccccc1C(=O)OC(C)CN1CCN(C)CC1 (configuration not stated) | -4 | -9 | -5 | 15 | -11 | 6 | x | x
COc1ccccc1-c1c(C)c(C)nc(N)c1C#N | 9 | 10 | 4 | 2 | -4 | 11 | x | x
C=CC[C@@H](Cc1ccc(F)cc1)C(=O)OC[C@H]1CCCN1C(=O)[C@@H](CC=C)CC(=O)N[C@H](CO)Cc1ccccc1 | x | 41* | x | 2 | x | -3 | 19 | 7
Cc1ccc(C(=O)NCC(=O)OCC(=O)Nc2cc(S(=O)(=O)N3CCOCC3)ccc2C)cc1 | -7 | 8 | -4 | -4 | 4 | 5 | x | x
CCCCc1c(C)c(C#N)c2[nH]c3ccccc3n2c1=O | -142 | 45* | -4 | 10 | 2 | 7 | 50* | 7 | Fluor interf inh=>100
C#CCOCCOCCOCCNc1nc(N2CCOCC2)nc(N2CCN(C(=O)CCCCCCCCCCNC(=O)[C@H]([C@@H](C)CC)n3cc(CCCCN=C(N)N)nn3)CC2)n1 | -2 | 60* | 3 | 4 | 6 | -1 | 29 | 1
COc1ccc(CNC[C@@H](CCCCN(C)Cc2ccc(OC)cc2)N2C[C@H](c3ccccc3)N(CCc3ccc(Cl)c(Cl)c3)C(=O)C2=O)cc1 | -2 | 49* | -12 | 6 | 0 | -4 | 51* | 7 | Fluor interf inh=>100
COc1cccc(-c2sc3ccccc3c2-c2ccc(OCCN3CCCC3)cc2)c1 | x | 71* | x | -1 | x | 7 | 25 | 14
Cn1c(=O)c2c(nc(CN3CCc4ccccc4C3)n2Cc2cccc(Cl)c2)n(C)c1=O | 0 | 51* | 1 | 3 | -1 | 7 | 20 | 2
SMILES | GSTO1 inh | Apaf1 inhib | EBNA-1 inhibitor | procasp3 activ | ZTA DNA inh | proCasp7 act | Apaf-1 inh conf2 | Rh110 interf inh | others
COc1cccc(-c2sc3ccccc3c2-c2ccc(OCCN(C)C)cc2)c1 | x | 76* | x | 3 | x | 5 | 20 | 7
CC(C)OCCCNc1ccc(N2C(=O)CCCC2=O)cc1[N+](=O)[O-] | -3 | -4 | 2 | -4 | 12 | 1 | x | x
COc1cc(/C=C/c2cc[n+](C)cc2)ccc1OCC(=O)Nc1ccc(Cl)c(Cl)c1 | 0 | 73* | -9 | -11 | -23 | -3 | 46* | 6 | Fluor interf inh=>100
CCOC(=O)c1c(C)n(-c2ccc(C)cc2)c2c(CC(C)=O)c(Br)c(OC)c(O)c12 | 2 | -5 | 9 | 2 | 17 | 0 | x | x
CCOC(=O)C1=C(c2ccccc2)NC(=O)NC1c1cc(Cl)c(O)c(OC)c1 (configuration not stated) | -5 | 2 | 0 | -4 | -5 | -2 | x | x
Fc1ccc(-n2nnc(-c3cccnc3Cl)n2)cc1 | 0 | 3 | -16 | 3 | 5 | 4 | x | x
O=C(c1cccc(S(=O)(=O)N2CCOCC2)c1)N(CCc1ccccc1)Cc1ccccc1 | x | 21 | x | 8 | -10 | 4 | x | x
COc1ccc(C(CNC(=O)C(C)Oc2ccc(Br)cc2)N2CCCC2)cc1 (configuration not stated) | 0 | 0 | 1 | -8 | -7 | 7 | x | x
Cc1cc(C)c(NC(=O)COC(=O)c2nc3nccc(C)n3n2)c(Cl)c1 | x | -6 | x | 4 | 17 | -5 | x | x
CN(CCO)c1nc(N)c2c(N)nc3c(c2c1C#N)CC(=O)N3C1CCCC1 | 14 | 98* | 0 | -34 | 5 | -50 | 21 | -1
NC1=NC[C@H](CC2CCCCC2)N1CCc1cc(C(F)(F)F)cc(C(F)(F)F)c1 | -10 | 74* | -9 | 8 | -7 | 4 | 50* | 27 | Fluor interf inh=>100
COCCCNC(=O)c1c(N)n(-c2cccc(S(N)(=O)=O)c2)c2nc3ccccc3nc12 | -7 | 43* | -18 | 3 | 6 | 4 | 28 | 1
O=C(COC(=O)c1cccnc1)c1ccc(Cl)cc1 | 21 | -23 | 7 | -4 | 13 | 0 | x | x
O=C(CN1CCCCC1)Nc1cccc(Oc2ccccc2)c1 | 3 | 17 | 14 | 7 | 5 | 3 | x | x
C1CCC(C(CC2CCCCN2)C2CCCCC2)CC1 (configuration not stated) | -1 | 61* | -3 | -5 | 7 | 2 | 20 | 17
